Measurements taken from ChEMBL document CHEMBL3351942, “Rexinoids isolated from Sophora tonkinensis with a gene expression profile distinct from the synthetic rexinoid bexarotene” (J Nat Prod, 2014).
The source made the active and inactive calls. The calls are words filed in the database; no cut-off is given here.

What was measured:
[1] = Activation of LXR in mouse C2C12 cells assessed as induction of SREBP1 mRNA expression at 10 uM after 24 hrs in presence of T0901317 by quantitative RT-PCR analysis; type: cell-based
Outline: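 C2C12 myoblasts grown in DMEM/10% FBS, differentiated at confluence in 2% horse serum, medium changed every other day for 5 days; myotubes treated 24 h with or without T0901317 (1 μM). Total RNA, DNase-treated, oligo(dT) RT from 0.5 μg, SYBR green qPCR; normalized to β-actin (delta-delta Ct), fold over vehicle; mean ± SD of four determinants, one of two experiments.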

[2] = target: T1, Retinoic acid receptor RXR-alpha (Homo sapiens) (UniProt P19793); assay: Agonist activity at human RXR-alpha expressed in HEK293 cells coexpressing with pCMX-beta-gal at 10 uM after 24 to 48 hrs by luciferase reporter gene assay in presence of PA452 pan-antagonist; type: cell-based
T1 sequence (whole entry): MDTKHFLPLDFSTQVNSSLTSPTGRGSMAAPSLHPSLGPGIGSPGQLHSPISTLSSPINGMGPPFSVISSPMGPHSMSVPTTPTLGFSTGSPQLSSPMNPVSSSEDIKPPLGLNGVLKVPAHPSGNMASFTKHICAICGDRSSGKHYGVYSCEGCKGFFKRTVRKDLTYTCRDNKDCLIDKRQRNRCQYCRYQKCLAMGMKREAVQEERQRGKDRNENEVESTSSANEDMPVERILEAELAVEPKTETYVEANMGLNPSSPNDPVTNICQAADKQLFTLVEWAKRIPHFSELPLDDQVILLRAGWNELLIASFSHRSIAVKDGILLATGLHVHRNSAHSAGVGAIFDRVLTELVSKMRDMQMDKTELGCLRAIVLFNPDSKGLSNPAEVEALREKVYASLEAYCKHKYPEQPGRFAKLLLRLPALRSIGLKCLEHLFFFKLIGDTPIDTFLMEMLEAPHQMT
Outline: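 RXRα reporter in HEK293: cotransfected with RXRα expression vector, luciferase reporter and pCMX-β-gal. Eight hours after transfection, cells were treated with test compound at 10 μM with or without the RXR pan-antagonist PA452 (10 μM). Luciferase was normalized to β-galactosidase. Means ± SD of three determinants; representative of three experiments; one-way ANOVA with Bonferroni's t-test.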

[3] = system: RAW264.7; assay: Activation of RXR/LXR heterodimer in mouse RAW264.7 cells assessed as potentiation of T0901317-induced increase in ABCA1 mRNA level at 10 uM by quantitative RT-PCR analysis; type: cell-based
Outline: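 RAW264.7 macrophages in DMEM/10% FBS, exposed 24 h with or without LXR agonist T0901317; ABCA1 mRNA by SYBR green qRT-PCR, β-actin-normalized, fold vs vehicle; means ± SD of three determinants, one of three independent experiments; one-way ANOVA, Bonferroni.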

[4] = target: T2, Retinoic acid receptor RXR-alpha (Homo sapiens, UniProt P19793); assay: (§1) Agonist activity at human RXR-alpha expressed in HEK293 cells coexpressing with pCMX-beta-gal after 24 to 48 hrs by luciferase reporter gene assay; type: cell-based
T2 sequence (P19793 whole entry): T1 sequence (whole entry)
Outline: (§2)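 HEK293 cells transfected by calcium phosphate with 60 ng pCMX-hRXR-α, 150 ng CRBPII-tk-Luc and 30 ng pCMX-β-gal plus carrier pUC18 (600 ng DNA per well). After 8 h the cells were washed and exposed to compound in medium with 10% FBS for 24−48 h. Luciferase was normalized to β-galactosidase. Triplicate or quadruplicate; representative of three independent experiments; EC50 from dose-response.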

[5] = target: T1, Retinoic acid receptor RXR-alpha (Homo sapiens); assay: as §1; type: cell-based; outline: as §2
[6] = target: T3, Retinoic acid receptor RXR-gamma (Homo sapiens) (UniProt P48443); assay: Binding affinity to RXRgamma (unknown origin) by receptor-SRC1 cofactor complex formation assay
T3 sequence (whole entry): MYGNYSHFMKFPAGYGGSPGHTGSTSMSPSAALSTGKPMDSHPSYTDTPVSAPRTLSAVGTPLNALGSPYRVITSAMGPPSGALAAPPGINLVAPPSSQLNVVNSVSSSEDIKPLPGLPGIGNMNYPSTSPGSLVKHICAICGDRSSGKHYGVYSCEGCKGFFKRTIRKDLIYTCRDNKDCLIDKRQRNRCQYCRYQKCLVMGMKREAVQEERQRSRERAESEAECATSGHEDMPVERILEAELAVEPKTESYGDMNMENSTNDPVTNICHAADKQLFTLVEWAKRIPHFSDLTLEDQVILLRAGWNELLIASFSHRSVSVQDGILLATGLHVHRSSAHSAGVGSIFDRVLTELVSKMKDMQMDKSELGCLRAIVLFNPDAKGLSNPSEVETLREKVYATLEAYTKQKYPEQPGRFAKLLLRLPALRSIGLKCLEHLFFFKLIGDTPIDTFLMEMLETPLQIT
Outline: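 Ligand-dependent binding of RXR isotype to coactivator SRC-1 in an NR cofactor kit, detected with HRP-conjugated anti-RXR antibody at OD450. The full agonist CD3254 defined 100% and vehicle 0%. Efficacy was taken as maximum B/Bmax% and potency as EC50.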

[7] = organism: Homo sapiens; assay: Activation of PPARgamma/RXR heterodimer in human hepatoma cells assessed as increase in ANGPTL4 mRNA level at 10 uM by quantitative RT-PCR analysis; type: cell-based
Outline: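 HLE human hepatoma cells (DMEM, 10% FBS, 37 °C, 5% CO2) treated with or without rosiglitazone; ANGPTL4 mRNA by SYBR green qRT-PCR, β-actin-normalized delta-delta Ct, fold vs vehicle; means ± SD of three determinants, representative of three experiments.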

[8] = target: T4, Peroxisome proliferator-activated receptor gamma (Homo sapiens) (UniProt P37231); assay: Activation of PPARgamma (unknown origin) by receptor-CBP cofactor complex formation assay
T4 sequence (whole entry): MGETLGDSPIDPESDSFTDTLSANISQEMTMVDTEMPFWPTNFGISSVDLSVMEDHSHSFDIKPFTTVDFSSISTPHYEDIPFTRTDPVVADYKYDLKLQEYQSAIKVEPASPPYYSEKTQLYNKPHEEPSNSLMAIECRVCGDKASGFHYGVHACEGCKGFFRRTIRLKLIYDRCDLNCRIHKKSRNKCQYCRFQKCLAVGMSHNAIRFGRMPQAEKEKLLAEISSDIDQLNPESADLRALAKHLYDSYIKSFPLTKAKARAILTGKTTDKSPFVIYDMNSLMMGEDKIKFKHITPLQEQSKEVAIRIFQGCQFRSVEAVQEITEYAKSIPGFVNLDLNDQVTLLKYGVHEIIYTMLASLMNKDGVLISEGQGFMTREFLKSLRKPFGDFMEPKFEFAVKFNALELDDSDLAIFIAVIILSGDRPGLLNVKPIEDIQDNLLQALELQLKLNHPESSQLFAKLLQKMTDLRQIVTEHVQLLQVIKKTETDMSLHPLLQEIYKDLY
Outline: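 Cell-free cofactor recruitment ELISA: ligand-dependent binding of PPAR isotypes to CBP, detected by HRP-conjugated anti-PPAR antibody at OD450. Full agonists GW7647 (α), GW1929 (γ), GW501516 (δ) define 100%, vehicle 0%; efficacy as maximum B/Bmax% and potency as EC50.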

CC(C)=CCc1cc([C@@H]2CC(=O)c3ccc(O)c(CC=C(C)C)c3O2)cc2c1OC(C(C)(C)O)C2 (stereo partly drawn)
Activity [1]: inactive
Activity [2]: inactive
Activity [3]: Active
EC50 [4]: 770 nM
Activity [5]: Dose-dependent effect
Activity [6]: inactive
Activity [7]: Active
Activity [8]: inactive
